# Publication PMC4111568 (Bioorganic & medicinal chemistry, 2011)
# Test system: CWR22rv-1 cells
# Experiment: Cell death of CWR22rv-1 prostate cancer cells
# Format: cell-based, human
# Details: 25 μM, after 24 h
# In short: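 CWR22Rv1 cells were seeded at 300,000 cells/well in RPMI 1640 with 10% FBS, 2.5 mM L-glutamine and penicillin-streptomycin at 37 °C, 5% CO2, then serum-starved overnight. Test compound (DMSO stock, diluted in serum-free RPMI) was applied in triplicate for 24–72 h. Cells were trypsinised, fixed in 70% ethanol, treated with RNase (5 μg/mL), stained with propidium iodide (50 μg/mL), and DNA content/cell-cycle fractions were measured by flow cytometry.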
compound,measurement,value
"CCCCCCCC(O)(C(N)=O)c1cccc(Cl)c1 (racemic) [(±)-1, 2-(3-chlorophenyl)-2-hydroxynonanamide]",cell death,marginal effects
